20 molecules from ChEMBL document CHEMBL1152644, “Synthesis of isoquinolinone-based tetracycles as poly (ADP-ribose) polymerase-1 (PARP-1) inhibitors” (Bioorg Med Chem, 2009) can be followed below.

Assay [1] deals with Poly [ADP-ribose] polymerase 1 (Homo sapiens, UniProt P09874). The assay can be described thus: Inhibition of PARP1.
Assay [2] concerns DU-145. The assay can be described thus: Cytotoxicity against human DU145 cells at 10 uM by MTT assay. In kind it is functional.
Assay [3] concerns HCT-116. The assay can be described thus: Induction of temozolomide-induced cytotoxicity in human HCT116 cells assessed as potentiation factor, ratio of cytotoxic IC50 for temozolomide alone to cytotoxic IC50 temozolomide in presence of drug. It is filed as functional. An outline of the steps:
(§1)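 HCT116 cells in RPMI 1640 with 10% FBS at 37 °C under 5% CO2 were seeded at 3 x 10^4 cells/well and grown overnight. On day 2, medium was replaced with graded temozolomide or etoposide, with or without PARP-1 inhibitor at 0.5 µM. On day 4, CCK-8 was added for 4 h and A450 read. IC50 came from four-parameter logistic fits. Potentiation factor = IC50 (agent alone)/IC50 (agent + inhibitor); mean±S.D. of ≥3 independent experiments.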

Assay [4] relates to HCT-116. The assay can be described thus: Induction of etoposide-induced cytotoxicity in human HCT116 cells assessed as potentiation factor, ratio of cytotoxic IC50 for etoposide alone to cytotoxic IC50 etoposide in presence of drug. It is filed as functional. An outline of the steps: as §1
Assay [5] has as its system HCT-116. The assay can be described thus: Cytotoxicity against human HCT116 cells after 2 days. The settings on record: HCT-116, 48 h.

Counter-ions that a name gives are not always drawn.

Sequence of Poly [ADP-ribose] polymerase 1 (P09874 whole entry): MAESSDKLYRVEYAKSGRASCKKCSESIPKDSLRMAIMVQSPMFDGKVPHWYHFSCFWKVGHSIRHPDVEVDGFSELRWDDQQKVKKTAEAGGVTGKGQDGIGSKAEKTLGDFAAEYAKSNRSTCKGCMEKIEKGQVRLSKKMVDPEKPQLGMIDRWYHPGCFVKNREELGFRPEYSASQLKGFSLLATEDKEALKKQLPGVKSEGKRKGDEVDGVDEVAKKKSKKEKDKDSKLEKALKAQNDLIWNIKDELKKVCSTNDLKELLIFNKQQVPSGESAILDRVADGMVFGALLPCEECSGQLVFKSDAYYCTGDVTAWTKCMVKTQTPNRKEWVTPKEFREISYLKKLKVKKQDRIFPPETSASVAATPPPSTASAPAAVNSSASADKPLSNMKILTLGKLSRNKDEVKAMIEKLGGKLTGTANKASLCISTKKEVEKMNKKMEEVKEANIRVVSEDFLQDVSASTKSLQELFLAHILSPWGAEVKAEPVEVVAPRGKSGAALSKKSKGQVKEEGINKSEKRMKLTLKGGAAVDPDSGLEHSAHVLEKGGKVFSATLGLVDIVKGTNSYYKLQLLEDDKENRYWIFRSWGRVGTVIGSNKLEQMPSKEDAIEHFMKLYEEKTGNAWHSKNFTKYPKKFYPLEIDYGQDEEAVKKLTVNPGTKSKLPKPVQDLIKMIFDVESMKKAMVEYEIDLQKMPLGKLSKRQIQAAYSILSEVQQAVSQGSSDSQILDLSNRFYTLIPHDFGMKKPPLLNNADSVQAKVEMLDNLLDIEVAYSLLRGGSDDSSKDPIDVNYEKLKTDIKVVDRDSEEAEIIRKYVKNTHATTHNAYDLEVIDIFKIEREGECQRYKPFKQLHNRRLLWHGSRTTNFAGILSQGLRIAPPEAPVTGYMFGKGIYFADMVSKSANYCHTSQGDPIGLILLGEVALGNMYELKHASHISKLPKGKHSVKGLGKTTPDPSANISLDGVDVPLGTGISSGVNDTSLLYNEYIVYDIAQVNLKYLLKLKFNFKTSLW

In assay [1], `O=C1NCCc2c(OCCCCN3CCCCC3)cccc21` came in with an IC50 of 10.8 µM.
Molecule `Cc1ccc2nc3c4ccccc4c(=O)[nH]c3n2c1` returned an inhibition at 10 µM in assay [2] of 19.2%. Besides, inhibition in assay [1] was half-maximal at 4.27 µM (IC50).
In assay [2], `O=c1[nH]c2c(nc3cc(Cl)ccn32)c2ccccc12` displayed an inhibition at 10 µM of 11.4%. In assay [1], the IC50 amounted to 5.87 µM.
As to `O=c1[nH]c2c(nc3ncccn32)c2ccccc12`, the inhibition at 10 µM in assay [2] worked out at 14.2%. The molecule further displayed an IC50 in assay [1] of 5.78 µM.
In turn, `O=c1[nH]c2c(nc3c4ccccc4ccn32)c2ccccc12` came in with an inhibition at 10 µM in assay [2] of 25.5%. Also, in assay [1], the IC50 is 4.11 µM.
Consider `O=c1[nH]c2c(nc3ccc(Cl)cn32)c2ccccc12`, for which the inhibition at 10 µM in assay [2] is 0.2%. Besides, in assay [1], the IC50 is 14.8 µM.
In assay [1], `O=c1[nH]c2c(nc3cc(S(=O)(=O)NCCCN4CCOCC4)ccn32)c2ccccc12` showed an IC50 of 0.036 µM.
Consider `O=c1[nH]c2c(nc3ccc(Br)cn32)c2ccccc12`, for which the inhibition at 10 µM in assay [2] was 6.8%. In assay [1], this molecule registered an IC50 of 12.1 µM.
`COc1cc2nc3c4ccccc4c(=O)[nH]c3n2cn1`: in assay [2], the inhibition at 10 µM was 0%. In assay [1], this molecule registered an IC50 above 100 µM.
In assay [2], `Cc1cccc2nc3c4ccccc4c(=O)[nH]c3n12` displayed an inhibition at 10 µM of 25.6%. In addition, the IC50 in assay [1] was above 100 µM.
In turn, `O=c1[nH]c2c(nc3ccccn32)c2ccccc12` had an inhibition at 10 µM in assay [2] of 7.9%. In assay [1], this molecule yielded an IC50 of 0.85 µM.
Take `Cc1cc(C)n2c(c1)nc1c3ccccc3c(=O)[nH]c12`: the inhibition at 10 µM in assay [2] was 38.5%. Further, the IC50 in assay [1] was above 100 µM.
The matching figures for `Cc1cccn2c1nc1c3ccccc3c(=O)[nH]c12`: 9.1% and 3.31 µM.
On to `Cc1ccn2c(c1)nc1c3ccccc3c(=O)[nH]c12`, for which the PF50 in assay [3] and in assay [4] was 1.7 throughout. This molecule showed an inhibition at 10 µM in assay [2] of 0%. Also, 0.47 µM corresponded to half-maximal inhibition in assay [1] (IC50).
Consider `Cc1ccn2c(n1)nc1c3ccccc3c(=O)[nH]c12`, for which the PF50 in assay [3] amounted to 1.1; in assay [4] it was 1.2. In assay [2], this molecule displayed an inhibition at 10 µM of 27.7%. The IC50 in assay [1] was found to be 0.56 µM.
In turn, `O=c1[nH]c2c(nc3cnccn32)c2ccccc12` displayed an inhibition at 10 µM in assay [2] of 18.7%. The molecule also registered an IC50 in assay [1] of 3.23 µM.
As to `CC[C@@]1(O)C(=O)OCc2c1cc1n(c2=O)Cc2cc3ccccc3nc2-1` [CAMPTOTHECIN], in assay [2], 10 µM produced 69.4% inhibition.
`COc1cccc2c1C(=O)c1c(O)c3c(c(O)c1C2=O)C[C@@](O)(C(=O)CO)C[C@@H]3O[C@H]1C[C@H](N)[C@H](O)[C@H](C)O1` [DOXORUBICIN HYDROCHLORIDE]: in assay [2], testing at 10 µM gave an inhibition of 70.3%.
As to `COc1cc([C@@H]2c3cc4c(cc3[C@@H](O[C@@H]3O[C@@H]5CO[C@@H](C)O[C@H]5[C@H](O)[C@H]3O)[C@H]3COC(=O)[C@H]23)OCO4)cc(OC)c1O` [ETOPOSIDE], in assay [5], the IC50 worked out at 14.4 µM. In assay [2], this molecule returned an inhibition at 10 µM of 72.1%.
On to `Cn1nnc2c(C(N)=O)ncn2c1=O` [TEMOZOLOMIDE], for which the midpoint of inhibition in assay [5], the IC50, lay at 4.34 µM.
